Consider 15 compounds from PubChem BioAssay.

A word on the viability: it is a read-out of living cells in per cent, often relative to untreated cells. The inhibition is the drop in the measured response relative to a control, in per cent.

The source made the active and inactive calls.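 The calls were made as follows, unless noted: active = Her2 level under about 52% in both replicate screens, with viability over 70% of control (limit read from the data); inconclusive = Her2 under the limit in one screen only, or viability under 70%; inactive = Her2 level above the set limit.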

Experiment [1] can be described thus: Her2 expression decrease, cell viability multiplex – SKBR3 breast tumor cells, AlphaScreen, ATP viability, primary screen (AID 461).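 As to Her2 level: lower value means less Her2 protein in the cells.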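 As to viability: percent of carrier control wells set as 100% viability.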 Conditions: SKBR3 Her2 protein level, 18-24 h, measured here: SKBR3 viability, ATP luminescence, at 10 µM. On the technique in general: Alpha assays give light when donor and acceptor beads are brought close together.
For experiment [2], the target named is Receptor tyrosine-protein kinase erbB-2 (Homo sapiens) (UniProt P04626). The description is as above. Conditions: 18-24 h, at 10 µM, stronger effect = lower value.
The nature of experiment [3]: reduced viability of SK-BR-3 breast cancer cells – cell-based, 24 h, human, pilot screen (AID 572;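 active = viability at or below 10% of carrier control in both of two separate runs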;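 also: compound exposure lasted between 18 and 24 h rather than exactly 24 h; 100% = carrier-treated control wells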). The following applies: SK-BR-3 viability, CellTiter-Glo luminescence, at 10 µM, stronger effect = lower value. A general note: Cellular ATP, detected with luciferase, serves as a proxy for viable cell number.
Experiment [4] can be described thus: HUVEC growth inhibition – cell-based, human, primary screen (AID 575;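 active = viability at or below 30% in both replicate assays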;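 also: 100% = median of untreated cell wells with 0.1% DMSO on each plate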). The following applies: HUVEC proliferation, CellTiter-Glo luminescence, 72 h; at 10 µM; stronger effect = lower value. The essentials:
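material = primary HUVEC, no more than 12 passages | input = 1250 cells per well | controls = vehicle and MePR control wells | measured by = CTG luminescence | times = 72 h compound incubation | format = collagen-coated 384-well format | read-out = % viability vs DMSO wells | doses = single 10 µM dose, 0.1% DMSO, from 5x medium stock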

Experiment [5] in a line: H69AR cell proliferation blockers – human, duplicate replicates, primary screen (AID 580;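 active = viability at or under a set limit in both replicates, limit being median viability minus 3 SD, cut at about 48% in these data, passing the limit was not always enough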;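 also: 100% = mean luminescence of untreated wells and 0% = no signal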). The following applies: H69AR lung tumor cells viability, ATP luminescence, 72 h; at 10 µM; stronger effect = lower value.
Experiment [6] is described as follows: MRP1 drug-resistance reversers in H69AR cells – cell-based, doxorubicin co-treatment, pilot screen (AID 601;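 active = viability loss from added drug above about 55%, and viability with drug at most 40%, in both replicates, limit read from the data, passing the limit was not always enough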). Conditions: CellTiter-Glo, 72 h, at 10 µM; for differential viability (reversal): stronger effect = higher value.
A short description of experiment [7]: yeast transport mutant growth inhibition pilot in 384-well plates, post-Golgi transport modulator project (AID 636; in the data active = inhibition above about 31%). Conditions: absorbance 615 nm, about 18 h, stronger effect = higher value.
Experiment [8] is described as follows: growth suppression of yeast trafficking mutant, preliminary HTS, modulators of trafficking downstream of Golgi apparatus project, 1536-format plate, OD 615 nm (AID 637; in the data active = inhibition above about 30%). The following applies: yeast transport mutant growth, absorbance 615 nm, 18 h; stronger effect = higher value.
[9] abbreviates: H69AR cells + 2 uM doxorubicin, measured here: viability with 2 uM doxorubicin, stronger effect = lower value.
Setting [10] is: H69AR cells, compound alone cytotoxicity.

Sequence of Receptor tyrosine-protein kinase erbB-2 (Homo sapiens) (P04626 whole entry, looked up): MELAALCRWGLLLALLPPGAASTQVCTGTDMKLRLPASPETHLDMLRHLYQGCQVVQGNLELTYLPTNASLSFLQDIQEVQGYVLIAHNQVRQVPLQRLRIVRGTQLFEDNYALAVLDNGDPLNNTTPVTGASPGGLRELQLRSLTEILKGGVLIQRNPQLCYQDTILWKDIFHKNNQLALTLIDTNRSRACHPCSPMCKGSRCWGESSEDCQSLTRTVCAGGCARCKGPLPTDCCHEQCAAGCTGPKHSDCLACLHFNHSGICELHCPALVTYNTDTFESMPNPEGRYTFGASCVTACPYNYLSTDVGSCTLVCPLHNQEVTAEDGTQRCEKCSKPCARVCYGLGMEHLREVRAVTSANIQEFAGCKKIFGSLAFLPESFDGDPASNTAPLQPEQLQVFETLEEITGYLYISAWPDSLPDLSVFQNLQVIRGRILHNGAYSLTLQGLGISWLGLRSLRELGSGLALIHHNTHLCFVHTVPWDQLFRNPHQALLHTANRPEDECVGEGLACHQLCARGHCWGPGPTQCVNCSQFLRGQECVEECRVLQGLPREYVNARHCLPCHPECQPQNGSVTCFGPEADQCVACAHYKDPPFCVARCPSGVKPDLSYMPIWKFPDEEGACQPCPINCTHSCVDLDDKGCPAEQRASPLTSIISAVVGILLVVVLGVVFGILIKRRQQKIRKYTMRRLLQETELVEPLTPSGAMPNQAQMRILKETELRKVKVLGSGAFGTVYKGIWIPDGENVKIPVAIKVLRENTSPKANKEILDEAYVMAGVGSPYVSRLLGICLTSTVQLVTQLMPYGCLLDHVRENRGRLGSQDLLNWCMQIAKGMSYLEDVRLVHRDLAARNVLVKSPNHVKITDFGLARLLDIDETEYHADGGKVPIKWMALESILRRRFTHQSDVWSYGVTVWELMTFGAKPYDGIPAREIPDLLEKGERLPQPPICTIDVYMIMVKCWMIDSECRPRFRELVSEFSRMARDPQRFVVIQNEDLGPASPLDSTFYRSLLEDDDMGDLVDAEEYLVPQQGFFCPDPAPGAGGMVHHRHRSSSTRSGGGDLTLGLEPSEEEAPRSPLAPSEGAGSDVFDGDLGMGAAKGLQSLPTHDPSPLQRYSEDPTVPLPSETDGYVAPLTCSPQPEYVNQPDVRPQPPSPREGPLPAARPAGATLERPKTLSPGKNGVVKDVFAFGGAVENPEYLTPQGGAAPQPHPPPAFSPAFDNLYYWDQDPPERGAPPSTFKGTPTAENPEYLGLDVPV

As to `COc1ccccc1-c1coc2c(CN3CCN(CCO)CC3)c(O)ccc2c1=O`, the viability in experiment [1] is 87.5%; in experiment [3], 87.5% (inactive); in experiment [4], 94.5% (inactive); in experiment [5] it was 106% (inactive); in experiment [6] (setting [9]), 87.5%; in experiment [6] (setting [10]) it was 106%. In addition, in experiment [2], the Her2 level is 93.5% (inactive). The differential viability (reversal) in experiment [6] (H69AR cells + 2 uM doxorubicin) was 18.9% (inactive). Further, the values for the inhibition in experiment [7] and in experiment [8] were -4.27% (inactive) and 0.65% (inactive), respectively.

`O=C(c1ncc[nH]1)c1ccccc1C(=O)N1CCOCC1`: the viability in experiment [1] was 118%; in experiment [3], 118% (inactive); in experiment [4] it was 100% (inactive); in experiment [5], 90.3% (inactive); in experiment [6] (setting [9]), 87.3%; in experiment [6] (setting [10]), 90.3%. In addition, the Her2 level in experiment [2] is 112% (inactive). For the same compound, in experiment [6] (H69AR cells + 2 uM doxorubicin), the differential viability (reversal) was 3.04% (inactive). The inhibition in experiment [7] is -5.21% (inactive); in experiment [8], 1.75% (inactive).

Consider `COc1ccccc1CCNC(=O)C1CCCO1` (stereo not given), for which the viability was 108% in experiment [1]; 108% (inactive) in experiment [3]; 92.1% (inactive) in experiment [4]; 98.9% (inactive) in experiment [5]; 91.7% in experiment [6] (setting [9]); 98.9% in experiment [6] (setting [10]). Also, in experiment [2], the Her2 level is 97% (inactive). The differential viability (reversal) in experiment [6] (H69AR cells + 2 uM doxorubicin) was 7.17% (inactive). The inhibition was -6.18% (inactive) in experiment [7] and -11.3% (inactive) in experiment [8].

In the case of `COCCCNC(=O)CSc1nc2ccc(N3CCOCC3)cc2c(=O)n1CCc1ccccc1`, the viability is 104% in experiment [1]; 104% (inactive) in experiment [3]; 70.3% (inactive) in experiment [4]; 94.9% (inactive) in experiment [5]; 99.9% in experiment [6] (setting [9]); 94.9% in experiment [6] (setting [10]). In addition, the Her2 level in experiment [2] was 87% (inactive). Further, the differential viability (reversal) in experiment [6] (H69AR cells + 2 uM doxorubicin) was -5.04% (inactive). The inhibition in experiment [7] is -2.73% (inactive); in experiment [8] it was -0.48% (inactive).

Consider `COCCOC(=O)c1cc(C(=O)c2cc(F)ccc2O)coc1=N`, for which the viability in experiment [1] was 83.5%; in experiment [3], 83.5% (inactive); in experiment [4], 92% (inactive); in experiment [5], 91.1% (inactive); in experiment [6] (setting [9]) it was 95.1%; in experiment [6] (setting [10]), 91.1%. For the same compound, the Her2 level in experiment [2] is 82.5% (inactive). The differential viability (reversal) in experiment [6] (H69AR cells + 2 uM doxorubicin) is -3.97% (inactive). Further, the inhibition in experiment [7] is -1.56% (inactive); in experiment [8] it was -5.08% (inactive).

Take `Clc1cccc(-c2nn3c(Cn4cnc5ccccc54)nnc3s2)c1`: the viability is 94.5% in experiment [1]; 94.5% (inactive) in experiment [3]; 76.9% (inactive) in experiment [4]; 94.9% (inactive) in experiment [5]; 96.6% in experiment [6] (setting [9]); 94.9% in experiment [6] (setting [10]). Further, the Her2 level in experiment [2] is 82.5% (inactive). For the same compound, the differential viability (reversal) in experiment [6] (H69AR cells + 2 uM doxorubicin) was -1.69% (inactive). Moreover, the values for the inhibition in experiment [7] and in experiment [8] were 0.92% (inactive) and 5.9% (inactive), respectively.

Consider `N#Cc1nc(-c2cccs2)oc1NCc1ccc(Cl)cc1`, for which the viability was 111% in experiment [1]; 111% (inactive) in experiment [3]; 64.9% (inactive) in experiment [4]; 73.8% (inactive) in experiment [5]; 87.9% in experiment [6] (setting [9]); 73.8% in experiment [6] (setting [10]). The Her2 level in experiment [2] is 88.5% (inactive). Moreover, in experiment [6] (H69AR cells + 2 uM doxorubicin), the differential viability (reversal) is -14.1% (inactive). Also, the inhibition was -5.66% (inactive) in experiment [7] and 0.65% (inactive) in experiment [8].

On to `CCSc1nnc(-c2ccc(OC)cc2)o1`, for which the viability in experiment [1] was 100%; in experiment [3] it was 100% (inactive); in experiment [4] it was 92.7% (inactive); in experiment [5] it was 81.2% (inactive); in experiment [6] (setting [9]) it was 91.6%; in experiment [6] (setting [10]) it was 81.2%. Besides, the Her2 level in experiment [2] is 93.5% (inactive). Moreover, the differential viability (reversal) in experiment [6] (H69AR cells + 2 uM doxorubicin) is -10.4% (inactive). For the same compound, the inhibition was -0.51% (inactive) in experiment [7] and -11% (inactive) in experiment [8].

Consider `CCOC(=O)c1sc(NC(=O)COC(=O)Cn2cnc3ccccc32)c(C(=O)OCC)c1C`, for which the viability in experiment [1] was 96%; in experiment [3], 96% (inactive); in experiment [4], 68.4% (inactive); in experiment [5] it was 71.2% (inactive); in experiment [6] (setting [9]) it was 79.6%; in experiment [6] (setting [10]), 71.2%. Also, the Her2 level in experiment [2] was 78% (inactive). For the same compound, the differential viability (reversal) in experiment [6] (H69AR cells + 2 uM doxorubicin) is -8.35% (inactive). The inhibition in experiment [7] is -0.26% (inactive); in experiment [8] it was -4.44% (inactive).

For `CCOC(=O)CSc1nc2ccccc2n1CC(=O)N1CCN(c2ccccc2)CC1`, the viability in experiment [1] was 93.5%; in experiment [3] it was 93.5% (inactive); in experiment [4], 87.2% (inactive); in experiment [5], 89.9% (inactive); in experiment [6] (setting [9]) it was 87.1%; in experiment [6] (setting [10]) it was 89.9%. Besides, the Her2 level in experiment [2] was 99.5% (inactive). Moreover, in experiment [6] (H69AR cells + 2 uM doxorubicin), the differential viability (reversal) is 2.73% (inactive). For the same compound, the inhibition was -1.3% (inactive) in experiment [7] and -4.92% (inactive) in experiment [8].

As to `CCn1ncc(C2=NOC(C(=O)Nc3ccc4c(c3)OCO4)C2)c1C` (stereo not given), the viability in experiment [1] was 95.5%; in experiment [3] it was 95.5% (inactive); in experiment [4] it was 108% (inactive); in experiment [5], 94.8% (inactive); in experiment [6] (setting [9]) it was 93.9%; in experiment [6] (setting [10]) it was 94.8%. The Her2 level in experiment [2] is 139% (inactive). Besides, the differential viability (reversal) in experiment [6] (H69AR cells + 2 uM doxorubicin) was 0.945% (inactive). Further, the inhibition in experiment [7] was -3.97% (inactive); in experiment [8], -4.92% (inactive).

Consider `CCOC(=O)n1c(SCC(=O)N(CC)CC)nc2ccccc21`, for which the viability is 118% in experiment [1]; 118% (inactive) in experiment [3]; 105% (inactive) in experiment [4]; 101% (inactive) in experiment [5]; 85.7% in experiment [6] (setting [9]); 101% in experiment [6] (setting [10]). Further, the Her2 level in experiment [2] was 97.5% (inactive). The differential viability (reversal) in experiment [6] (H69AR cells + 2 uM doxorubicin) was 15.7% (inactive). The inhibition is -3.51% (inactive) in experiment [7] and 1.11% (inactive) in experiment [8].

As to `CCOC(=O)N1CCN(Cc2nc3c(c(=O)[nH]c(=O)n3C)n2Cc2cc(C)ccc2C)CC1`, the viability in experiment [1] was 102%; in experiment [3], 102% (inactive); in experiment [4], 112% (inactive); in experiment [5], 96.1% (inactive); in experiment [6] (setting [9]), 88.1%; in experiment [6] (setting [10]), 96.1%. Besides, in experiment [2], the Her2 level is 105% (inactive). Moreover, the differential viability (reversal) in experiment [6] (H69AR cells + 2 uM doxorubicin) is 7.95% (inactive). The inhibition in experiment [7] was -2.27% (inactive); in experiment [8] it was 0.32% (inactive).

Regarding `CC1Cc2ccccc2N1C(=O)c1cnsn1` (stereo not given), the viability in experiment [1] is 136%; in experiment [3], 136% (inactive); in experiment [4], 86.3% (inactive); in experiment [5] it was 97.8% (inactive); in experiment [6] (setting [9]), 87.4%; in experiment [6] (setting [10]), 97.8%. Further, the Her2 level in experiment [2] is 103% (inactive). In experiment [6] (H69AR cells + 2 uM doxorubicin), the differential viability (reversal) is 10.4% (inactive). Further, the results for the inhibition in experiment [7] and in experiment [8] were -6.71% (inactive) and -10.8% (inactive), respectively.

`Cc1cc(Cl)ccc1NC(=O)CSc1nnc(Cc2cccs2)n1Cc1ccco1`: the viability in experiment [1] is 77.5%; in experiment [3] it was 77.5% (inactive); in experiment [4], 68.3% (inactive); in experiment [5] it was 77.2% (inactive); in experiment [6] (setting [9]) it was 85.5%; in experiment [6] (setting [10]), 77.2%. Further, the Her2 level in experiment [2] is 95.5% (inactive). Moreover, the differential viability (reversal) in experiment [6] (H69AR cells + 2 uM doxorubicin) is -8.29% (inactive). For the same compound, the inhibition is -3.92% (inactive) in experiment [7] and 1.97% (inactive) in experiment [8].
